Measurements published in ChEMBL document CHEMBL1275561, “In vitro activities of doripenem, a new broad-spectrum carbapenem, against recently collected clinical anaerobic isolates, with emphasis on the Bacteroides fragilis group” (2008).
≈ marks a conversion by molar mass, not a printed value.

Experiments:
Type in all cases: functional
[1] = tested on: Peptostreptococcus sp.; assay: Antimicrobial activity against Peptostreptococcus sp. by agar dilution method
How it was run: (§1)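 Log-phase isolates were adjusted to 0.5 McFarland, and about 10^5 CFU/spot was delivered by Steers replicator. Plates were incubated anaerobically at 37°C for 48 h. MIC was the lowest concentration giving a marked growth change versus the control plate. Eubacterium lentum ATCC 43055 was the QC strain, with repeats when out of range.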

[2] = tested on: Parabacteroides distasonis; assay: Antimicrobial activity against Bacteroides distasonis assessed as resistant isolates by agar dilution method
How it was run: (§2)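 CLSI agar dilution on enriched brucella agar (5% lysed defibrinated sheep blood, 1 μg/ml vitamin K1), plates made on test day. Log-phase inocula adjusted to 0.5 McFarland; about 10^5 CFU/spot by Steers replicator. Incubated anaerobically at 37°C for 48 h. MIC was the lowest concentration giving a marked change in growth versus the drug-free control plate. Resistance rates used CLSI anaerobe breakpoints. Controls were B. fragilis ATCC 25285 and B. thetaiotaomicron ATCC 29741.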

[3] = tested on: Bacteroides caccae; assay: Antimicrobial activity against Bacteroides caccae assessed as resistant isolates by agar dilution method; how it was run: as §2
[4] = tested on: Finegoldia magna; assay: Antimicrobial activity against Finegoldia magna by agar dilution method
How it was run: (§3)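 Gram-positive anaerobes were tested by CLSI agar dilution on brucella agar enriched with 5% lysed defibrinated sheep blood and 1 μg/ml vitamin K1. Inoculum was log-phase growth at 0.5 McFarland, about 10^5 CFU/spot by replicator. Incubation was anaerobic, 37°C, 48 h. MIC was the lowest concentration with a marked growth change versus the drug-free plate. Eubacterium lentum ATCC 43055 was the control, and tests were repeated if it fell outside the CLSI range.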

[5] = tested on: Clostridium paraputrificum; assay: Antimicrobial activity against Clostridium paraputrificum by agar dilution method
[6] = tested on: Parabacteroides merdae; assay: Antimicrobial activity against Bacteroides merdae assessed as resistant isolates by agar dilution method; how it was run: as §2
[7] = tested on: [Clostridium] innocuum; assay: Antimicrobial activity against Clostridium innocuum by agar dilution method
[8] = tested on: Clostridium tertium; assay: Antimicrobial activity against Clostridium tertium by agar dilution method
[9] = tested on: Bacteroides eggerthii; assay: Antimicrobial activity against Bacteroides eggerthii assessed as resistant isolates by agar dilution method; how it was run: as §2
[10] = tested on: Phocaeicola vulgatus; assay: Antimicrobial activity against Bacteroides vulgatus assessed as resistant isolates by agar dilution method; how it was run: as §2
[11] = tested on: Peptoniphilus asaccharolyticus; assay: Antimicrobial activity against Peptoniphilus asaccharolyticus by agar dilution method; how it was run: as §3
[12] = tested on: Bacteroides ovatus; assay: Antimicrobial activity against Bacteroides ovatus by agar dilution method
How it was run: (§4)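 CLSI agar dilution on enriched brucella agar (5% lysed defibrinated sheep blood, 1 μg/ml vitamin K1), with drug plates made on the test day. Log-phase cells were adjusted to 0.5 McFarland, and about 10^5 CFU/spot was delivered by Steers replicator. Plates were incubated anaerobically at 37°C for 48 h. MIC was the lowest concentration giving a marked growth change versus the control plate. Controls were B. fragilis ATCC 25285 and B. thetaiotaomicron ATCC 29741.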

[13] = tested on: Peptoniphilus asaccharolyticus; assay: Antimicrobial activity against Peptoniphilus asaccharolyticus assessed as resistant isolates by agar dilution method; settings: pooled result: one value given for 4 cell lines, strains, targets or settings
How it was run: (§5)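 Agar dilution following CLSI on brucella agar with 5% lysed defibrinated sheep blood and 1 μg/ml vitamin K1, plates made on test day. Log-phase cells at 0.5 McFarland, about 10^5 CFU/spot by Steers replicator, 48 h anaerobic at 37°C. MIC read as the lowest concentration causing a marked growth change versus control. Resistance counted by CLSI anaerobe breakpoints. Eubacterium lentum ATCC 43055 served as control.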

[14] = tested on: Bacteroides ovatus; assay: Antimicrobial activity against Bacteroides ovatus assessed as resistant isolates by agar dilution method; how it was run: as §2
[15] = tested on: Bacteroides fragilis; assay: Antimicrobial activity against Bacteroides fragilis by agar dilution method; how it was run: as §4
[16] = tested on: Bacteroides uniformis; assay: Antimicrobial activity against Bacteroides uniformis by agar dilution method; how it was run: as §4
[17] = tested on: Cutibacterium acnes; assay: Antimicrobial activity against Propionibacterium acnes assessed as resistant isolates by agar dilution method; how it was run: as §5
[18] = tested on: Bacteroides uniformis; assay: Antimicrobial activity against Bacteroides uniformis assessed as resistant isolates by agar dilution method; how it was run: as §2
[19] = tested on: Bacteroides nordii; assay: Antimicrobial activity against Bacteroides nordii assessed as resistant isolates by agar dilution method; how it was run: as §2
[20] = tested on: Cutibacterium acnes; assay: Antimicrobial activity against Propionibacterium acnes by agar dilution method; how it was run: as §1
[21] = tested on: Clostridium subterminale; assay: Antimicrobial activity against Clostridium subterminale by agar dilution method
[22] = tested on: Parvimonas micra; assay: Antimicrobial activity against Micromonas micros by agar dilution method; how it was run: as §3
[23] = tested on: Bacteroides eggerthii; assay: Antimicrobial activity against Bacteroides eggerthii by agar dilution method; how it was run: as §4
[24] = tested on: Bacteroides fragilis; assay: Antimicrobial activity against Bacteroides fragilis assessed as resistant isolates by agar dilution method; how it was run: as §2
[25] = tested on: Bacteroides caccae; assay: Antimicrobial activity against Bacteroides caccae by agar dilution method; how it was run: as §4
[26] = tested on: Parabacteroides merdae; assay: Antimicrobial activity against Bacteroides merdae by agar dilution method; how it was run: as §4
[27] = tested on: Bacteroides thetaiotaomicron; assay: Antimicrobial activity against Bacteroides thetaiotaomicron assessed as resistant isolates by agar dilution method; how it was run: as §2
[28] = tested on: Clostridium perfringens; assay: Antimicrobial activity against Clostridium perfringens by agar dilution method
[29] = tested on: Parabacteroides distasonis; assay: Antimicrobial activity against Bacteroides distasonis by agar dilution method; how it was run: as §4
[30] = tested on: Bacteroides thetaiotaomicron; assay: Antimicrobial activity against Bacteroides thetaiotaomicron by agar dilution method; how it was run: as §4
[31] = tested on: [Clostridium] innocuum; assay: Antimicrobial activity against Clostridium innocuum assessed as resistant isolates by agar dilution method; settings: pooled result: one value given for 4 cell lines, strains, targets or settings
[32] = tested on: Clostridioides difficile; assay: Antimicrobial activity against Clostridium difficile by agar dilution method
[33] = tested on: Bacteroides nordii; assay: Antimicrobial activity against Bacteroides nordii by agar dilution method; how it was run: as §4
[34] = tested on: Propionibacterium; assay: Antimicrobial activity against Propionibacterium sp. by agar dilution method; how it was run: as §1
[35] = tested on: Anaerococcus prevotii; assay: Antimicrobial activity against Anaerococcus prevotii by agar dilution method; how it was run: as §3
[36] = tested on: Propionibacterium; assay: Antimicrobial activity against Propionibacterium sp. assessed as resistant isolates by agar dilution method; how it was run: as §5
[37] = tested on: Finegoldia magna; assay: Antimicrobial activity against Finegoldia magna assessed as resistant isolates by agar dilution method; how it was run: as §5
[38] = tested on: Phocaeicola vulgatus; assay: Antimicrobial activity against Bacteroides vulgatus by agar dilution method; how it was run: as §4

C[C@@H](O)[C@H]1C(=O)N2C(C(=O)O)=C(S[C@@H]3CN[C@H](C(=O)Nc4cccc(C(=O)O)c4)C3)[C@H](C)[C@H]12
MIC50 [1]: 0.125 µg/mL (≈ 0.263 µM) | MIC90 [1]: 0.5 µg/mL (≈ 1.05 µM) | Activity [2]: 0% | Activity [3]: 0% | MIC50 [4]: 0.125 µg/mL (≈ 0.263 µM) | MIC90 [4]: 0.125 µg/mL (≈ 0.263 µM) | MIC50 [5]: 4 µg/mL (≈ 8.41 µM) | MIC90 [5]: 8 µg/mL (≈ 16.8 µM) | Activity [6]: 0% | MIC50 [7]: 4 µg/mL (≈ 8.41 µM) | MIC90 [7]: 8 µg/mL (≈ 16.8 µM) | MIC50 [8]: 4 µg/mL (≈ 8.41 µM) | MIC90 [8]: 8 µg/mL (≈ 16.8 µM) | Activity [9]: 0% | Activity [10]: 0% | MIC50 [11]: 0.125 µg/mL (≈ 0.263 µM) | MIC90 [11]: 0.5 µg/mL (≈ 1.05 µM) | MIC50 [12]: 1 µg/mL (≈ 2.1 µM) | MIC90 [12]: 4 µg/mL (≈ 8.41 µM) | Activity [13]: 0% | Activity [14]: 2.9% | MIC50 [15]: 0.5 µg/mL (≈ 1.05 µM) | MIC90 [15]: 2 µg/mL (≈ 4.21 µM) | MIC50 [16]: 0.5 µg/mL (≈ 1.05 µM) | MIC90 [16]: 2 µg/mL (≈ 4.21 µM) | Activity [17]: 0% | Activity [18]: 0% | Activity [19]: 0% | MIC [20]: 0.06 µg/mL (≈ 0.126 µM) | MIC50 [20]: 0.06 µg/mL (≈ 0.126 µM) | MIC90 [20]: 0.06 µg/mL (≈ 0.126 µM) | MIC50 [21]: 4 µg/mL (≈ 8.41 µM) | MIC90 [21]: 8 µg/mL (≈ 16.8 µM) | MIC50 [22]: 0.125 µg/mL (≈ 0.263 µM) | MIC90 [22]: 0.5 µg/mL (≈ 1.05 µM) | MIC50 [23]: 1 µg/mL (≈ 2.1 µM) | MIC90 [23]: 2 µg/mL (≈ 4.21 µM) | Activity [24]: 2% | MIC50 [25]: 0.5 µg/mL (≈ 1.05 µM) | MIC90 [25]: 2 µg/mL (≈ 4.21 µM) | MIC50 [26]: 1 µg/mL (≈ 2.1 µM) | MIC90 [26]: 2 µg/mL (≈ 4.21 µM) | Activity [27]: 0% | MIC [28]: 0.06 µg/mL (≈ 0.126 µM) | MIC50 [28]: 0.06 µg/mL (≈ 0.126 µM) | MIC90 [28]: 0.25 µg/mL (≈ 0.526 µM) | MIC50 [29]: 1 µg/mL (≈ 2.1 µM) | MIC90 [29]: 4 µg/mL (≈ 8.41 µM) | MIC50 [30]: 2 µg/mL (≈ 4.21 µM) | MIC90 [30]: 4 µg/mL (≈ 8.41 µM) | Activity [31]: 0% | MIC [32]: 2 µg/mL (≈ 4.21 µM) | MIC50 [33]: 1 µg/mL (≈ 2.1 µM) | MIC90 [33]: 2 µg/mL (≈ 4.21 µM) | MIC [34]: 0.06 µg/mL (≈ 0.126 µM) | MIC50 [34]: 0.06 µg/mL (≈ 0.126 µM) | MIC90 [34]: 0.25 µg/mL (≈ 0.526 µM) | MIC50 [35]: 0.125 µg/mL (≈ 0.263 µM) | MIC90 [35]: 0.5 µg/mL (≈ 1.05 µM) | Activity [36]: 0% | Activity [37]: 0% | MIC50 [38]: 0.5 µg/mL (≈ 1.05 µM) | MIC90 [38]: 2 µg/mL (≈ 4.21 µM)
